MrgX1 antag = human MrgX1 receptor antagonism, primary screen; MRGX1-HEK293 calcium flux, Fluo-4, BAM8-22 antagonism; stronger effect = lower value; Q96LB2; actives 1.3% (n = 310,000); B-score at 10 µM; AID 588676;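 active = calcium-response B-score plate-corrected more than 3 library SD below zero, starting fluorescence within 5 deviations, no agonist response on first addition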;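 note: peak minus trough fluorescence over baseline after final BAM8-22 challenge near maximal dose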
Target sequence (Q96LB2 whole entry, looked up): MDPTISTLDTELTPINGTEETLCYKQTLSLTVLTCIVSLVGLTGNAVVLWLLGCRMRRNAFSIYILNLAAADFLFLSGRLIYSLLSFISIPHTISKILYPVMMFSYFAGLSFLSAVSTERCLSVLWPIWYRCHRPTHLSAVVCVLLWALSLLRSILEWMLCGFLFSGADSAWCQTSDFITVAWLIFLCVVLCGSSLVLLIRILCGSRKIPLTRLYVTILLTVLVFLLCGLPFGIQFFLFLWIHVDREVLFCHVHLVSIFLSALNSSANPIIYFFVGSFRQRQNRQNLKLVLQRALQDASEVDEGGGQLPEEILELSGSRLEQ
MrgX1 PAM = allosterically activates human MrgX1 receptor signaling; Q96LB2; MrgX1-HEK293, Fluo-4 calcium flux, FDSS; stronger effect = higher value; B-score at 10 µM; actives 0.63% (n = 310,000);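 active = plate-corrected calcium response at least 3 library SD above typical, normal starting fluorescence, not activating the receptor alone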;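 note: compound read alongside a low EC10 to EC30 dose of BAM8-22 agonist; peak minus trough fluorescence over baseline measured at the second addition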
Lipid droplet = modulators of hepatic lipid droplet formation | AML12 mouse hepatocytes, oleate lipid droplets, BODIPY imaging | inhibition, % at 6.5 µM | actives 0.4% (n = 240,000);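 active = lipid droplet intensity inhibited by at least 50%, with more than 500 cells counted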
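Material – AML12 mouse liver cells · Also added – oleate loading, 100 µM · Compound dosing – 6.5 µM single-point dosing · Times – overnight treatment with compound plus oleate · Measured by – fluorescence imaging, 20x objective, two fields per well · Read-out – percent inhibition of filter-corrected integrated lipid droplet intensity per well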
RGS4 inh = inhibitors of human RGS4; B-score at 10 µM; P49798; HEK293 M3R/RGS4 inducible, Fluo-4 calcium flux; stronger effect = higher value; triggered by carbachol at its EC20; actives 0.45% (n = 310,000); AID 463165;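 active = B-score, a plate-corrected calcium signal, over three deviations above library mean, with baseline fluorescence within five deviations of library mean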;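 note: RGS4 expression induced by doxycycline in cells with stable M3 receptor; B-score is computed from the integrated fluorescence ratio over baseline after carbachol; higher B-score means a larger calcium signal and so more RGS4 inhibition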
Target sequence (P49798 whole entry, looked up): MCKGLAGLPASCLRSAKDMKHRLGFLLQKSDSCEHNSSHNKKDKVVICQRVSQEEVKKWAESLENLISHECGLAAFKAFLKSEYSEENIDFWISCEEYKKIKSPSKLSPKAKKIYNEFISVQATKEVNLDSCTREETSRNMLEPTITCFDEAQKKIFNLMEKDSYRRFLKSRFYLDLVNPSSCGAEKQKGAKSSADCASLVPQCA
MrgX1 agonist = human MrgX1 receptor agonism, primary screen; actives 0.44% (n = 310,000); AID 588627; B-score at 10 µM; Q96LB2; MrgX1-HEK293 cells, Fluo-4 calcium fluorescence, agonist mode; stronger effect = higher value;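 active = calcium response B-score plate-corrected fluorescence ratio at least 3 library SD, with starting fluorescence B-score inside 5 SD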
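System – MrgX1-expressing HEK293 cells · Incubation – cells plated overnight, dye loaded 0.5 h 37 °C, 0.5 h room temperature · Technique – kinetic Fluo-4 NW fluorescence of intracellular calcium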
RGS4 act = RGS4 potentiation or activation; actives 0.92% (n = 310,000); B-score at 10 µM; HEK293 M3R/inducible RGS4, carbachol calcium flux Fluo4; stronger effect = lower value;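 active = B-score of the integrated calcium signal more than 4 SD below the library mean, with starting fluorescence not abnormally high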;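 note: negative B-score means reduced calcium response which marks RGS4 activation or potentiation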
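Also added: carbachol at ECmax as muscarinic agonist stimulus; Assay system: HEK293 cells with stable M3R and inducible RGS4; Timing: overnight RGS4 induction, 30 min dye load 37 °C, 20 min compound RT; Measured by: Fluo4-AM (2 µM) calcium-flux fluorescence, kinetic read.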
* marks the source's active call; other numbers are inactive results; i = inactive; · = not tested or not shown. The list is not random: actives were taken first. Their share in the collection is about 3.8%.

SMILES | MrgX1 antag | MrgX1 PAM | Lipid droplet | RGS4 inh | MrgX1 agonist | RGS4 act
O=C(CSc1nnc(NC(=O)c2ccccc2Cl)s1)Nc1ccc2c(c1)oc1ccccc12 | -4.6* | i | 6 | i | i | i
S=c1[nH]nc(-c2ccccn2)n1/N=C/c1ccc(-c2ccccc2Br)o1 | · | · | -12 | i | · | i
C#CCO[C@@H]1C[C@H](n2cnc3c(NC(=O)c4ccccc4)ncnc32)O[C@@H]1CO | i | i | -14 | i | i | i
O=C1NC(=S)/C(=C\c2ccc(-c3ccccc3Cl)o2)S1 | i | i | 10 | i | i | -7.4*
CCN1C(=O)N(CC)C2C1N(CO)C(=O)N2CO (configuration not stated) | i | i | 1 | i | i | i
O=[N+]([O-])c1ccc(N2CCN(C(=S)Nc3ccccc3)CC2)cc1 | i | 7.5* | 18 | i | i | i
COC(=O)c1[nH]c2ccc(F)cc2c1NS(=O)(=O)c1ccc(F)c(C)c1 | i | i | 9 | i | i | i
CC1CCN(C2=C(NS(=O)(=O)c3ccccc3)C(=O)c3ccccc3C2=O)CC1 | i | i | 35 | i | i | i
CCC(C)(C)n1nnnc1C(c1cc2ccc(C)cc2[nH]c1=O)N(Cc1cccnc1)Cc1ccco1 (configuration not stated) | i | i | 62* | i | i | i
CN1CCc2c(sc3c2C(=O)NC(c2cn(Cc4ccccc4)c4ccccc24)N3)C1 (configuration not stated) | i | i | -50 | i | 29* | i
Cc1cc(/C=C2\SC(=S)NC2=O)c(C)[nH]1 | i | i | 2 | i | 38* | i
COc1cc(OC)c2c(-c3ccccc3)cc(=O)oc2c1C(CCN1CCCCC1)c1ccc(N(C)C)cc1 (configuration not stated) | i | i | 22 | i | i | i
C/C(CCc1oc2ccc(Br)cc2c1-c1ccc(C)o1)=N/O | -6.3* | i | 6 | i | i | i
CCOc1ccc(NC(=O)CCCNC(=O)Cn2cnc3sc(C)c(C)c3c2=O)cc1 | i | i | -17 | i | i | i
O=C(CCCCCN1C(=O)[C@@H]2Cc3ccccc3CN2C1=O)Nc1cccc(F)c1 | i | i | 10 | i | i | -7.5*
O=C(C1CCCN(S(=O)(=O)Cc2ccccc2)C1)N1CCc2ccccc21 (configuration not stated) | i | i | 7 | i | i | i
CCC(O)(CCN1CCCCC1)c1ccccc1 (configuration not stated) | i | i | · | i | i | -7*
COc1ccc(C2=NN(c3nc(C(=O)O)cs3)C(O)(C(F)(F)F)C2)c(OC)c1 (configuration not stated) | -6.5* | i | 16 | i | i | i
Cc1ccc(C(=O)Nc2c(N)nc(SCC(=O)Nc3cc(C)on3)[nH]c2=O)cc1 | -6.4* | i | -3 | i | i | i
OCCN1C[C@H](O)[C@@H](O)[C@H](O)[C@H]1CO | -9.5* | i | 9 | i | i | i
CCCc1cc(C(=O)Nc2ccc(C(=O)c3ccc(F)cc3)cc2)n(C)n1 | -6.9* | i | -5 | i | i | i
Cc1ccc(O)c(C(=O)c2cc(C#N)c(=O)n(-c3nccs3)c2)c1 | i | i | -1 | i | 53* | i
O=C(c1ccc(Cl)cc1)C(CN1CCCCC1)c1ccccc1 (configuration not stated) | i | i | -16 | i | i | -8.3*
S=C1NCCNC(=S)NCCOCCOCCN1 | i | i | 22 | i | i | i
Cc1nn(C)c(C(=O)NNC(=O)NC2CCCCC2)c1Cl | · | · | 1 | i | · | i
SMILES | MrgX1 antag | MrgX1 PAM | Lipid droplet | RGS4 inh | MrgX1 agonist | RGS4 act
C[C@H]1c2cccc(O)c2C(O)=C2C(=O)[C@]3(O)C(O)=C(C(N)=O)C(=O)[C@@H](N(C)C)C3[C@@H](O)C21 (some centres not stated) | -6.8* | i | · | i | i | i
COc1ccc(C(=O)Nc2c(N)nc(SCC(=O)Nc3ccc(NC(C)=O)cc3)[nH]c2=O)cc1 | -4.9* | i | 2 | i | i | i
O=C(c1ccccc1)c1ccc(OCCCN2CCCCC2)cc1 | i | i | 8 | i | i | -7.2*
C/C(=N\NC(=O)C1CC1)c1ccccc1O | i | i | 21 | i | i | i
CC(NC(=O)c1ccccc1F)C12CC3CC(CC(C3)C1)C2 (configuration not stated) | i | i | · | i | i | i
CCOC(=O)C1CCCN(C(=O)C(C)Oc2ccc(Cl)cc2Cl)C1 (configuration not stated) | i | i | -3 | i | i | i
C#CCOCCOCCOCCNc1nc(N2CCN(C(=O)[C@H](CCCCN)n3cc(C(N)CO)nn3)CC2)nc(N2CCN(C(=O)[C@H](CCC(=O)O)n3cc(C(N)[C@H](C)CC)nn3)CC2)n1 (some centres not stated) | -4.5* | i | 4 | i | i | i
CC(C)CN(C(=O)c1cccc(Cl)c1)c1c(N)n(CC(C)C)c(=O)[nH]c1=O | i | i | -1 | i | i | i
CCN1C(=O)/C(=C/N2CCc3ccccc32)SC1=S | i | i | 2 | i | 34* | i
O=S(=O)(c1ccc(Cl)c(Cl)c1)c1snnc1-c1ccccc1 | · | · | -24 | i | · | -7.3*
COc1ccc(/C=C/C(=O)N(Cc2cccs2)C2CCS(=O)(=O)C2)cc1 (configuration not stated) | i | i | -2 | i | i | -7.5*
Cc1ccc([N+](=O)[O-])cc1S(=O)(=O)Nc1ccc(-c2ccc(N3CCCC3)nn2)cc1 | i | 16* | · | i | i | i
COc1ccc(OC)c(C(=O)NC(CC(N)=O)c2ccc(N3CCC(Cc4ccccc4)CC3)c([N+](=O)[O-])c2)c1 (configuration not stated) | i | i | 1 | i | i | i
CCOC(=O)c1c(NC(=O)c2nn(CC)cc2Br)sc2c1CCCCC2 | i | i | 31 | i | i | -7*
C[C@H]1CN=C(N(C)C)N1CCC1CCCCC1 | i | i | · | · | i | ·
CC(C)C(c1nnnn1Cc1ccc(F)cc1)N1CCN(Cc2ccc3c(c2)OCO3)CC1 (configuration not stated) | i | i | · | i | i | -7.2*
Cc1ccc(C(=O)CCS(=O)(=O)c2ccc(Br)cc2)cc1 | i | i | 1 | i | i | i
CCOC(=O)c1cc2c(ccn2C)n1Cc1ccccc1Cl | i | i | 40 | i | i | -7.3*

Screens (PubChem BioAssay)
